{"source": "paper PMC5453637", "about": "(Translational research : the journal of laboratory and …, 2016)", "key": {"[1]": {"system": "enteroids generated from normal human duodenum and jejunum", "experiment": "Swelling measurements in human enteroids", "type": "cell-based", "how_it_was_run": "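Enteroids came from adult duodenal/jejunal endoscopic biopsies, grown on coverglass dishes. Medium was replaced with Advanced DMEM/F12 and cytoplasm labelled with calcein green-AM, 1 h at 37°C. Forskolin was added, […], and/or test compound at 5 μM; test compound went in 10 min before forskolin when combined. Confocal images were taken every 10 min at 37°C, 5% CO2. Result was percent increase in enteroid area over initial area, e.g. at 40 min.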"}, "human wild-type CFTR [2]": {"target": "T1, human wild-type CFTR (Homo sapiens, UniProt P13569)", "T1 sequence (P13569 whole entry)": "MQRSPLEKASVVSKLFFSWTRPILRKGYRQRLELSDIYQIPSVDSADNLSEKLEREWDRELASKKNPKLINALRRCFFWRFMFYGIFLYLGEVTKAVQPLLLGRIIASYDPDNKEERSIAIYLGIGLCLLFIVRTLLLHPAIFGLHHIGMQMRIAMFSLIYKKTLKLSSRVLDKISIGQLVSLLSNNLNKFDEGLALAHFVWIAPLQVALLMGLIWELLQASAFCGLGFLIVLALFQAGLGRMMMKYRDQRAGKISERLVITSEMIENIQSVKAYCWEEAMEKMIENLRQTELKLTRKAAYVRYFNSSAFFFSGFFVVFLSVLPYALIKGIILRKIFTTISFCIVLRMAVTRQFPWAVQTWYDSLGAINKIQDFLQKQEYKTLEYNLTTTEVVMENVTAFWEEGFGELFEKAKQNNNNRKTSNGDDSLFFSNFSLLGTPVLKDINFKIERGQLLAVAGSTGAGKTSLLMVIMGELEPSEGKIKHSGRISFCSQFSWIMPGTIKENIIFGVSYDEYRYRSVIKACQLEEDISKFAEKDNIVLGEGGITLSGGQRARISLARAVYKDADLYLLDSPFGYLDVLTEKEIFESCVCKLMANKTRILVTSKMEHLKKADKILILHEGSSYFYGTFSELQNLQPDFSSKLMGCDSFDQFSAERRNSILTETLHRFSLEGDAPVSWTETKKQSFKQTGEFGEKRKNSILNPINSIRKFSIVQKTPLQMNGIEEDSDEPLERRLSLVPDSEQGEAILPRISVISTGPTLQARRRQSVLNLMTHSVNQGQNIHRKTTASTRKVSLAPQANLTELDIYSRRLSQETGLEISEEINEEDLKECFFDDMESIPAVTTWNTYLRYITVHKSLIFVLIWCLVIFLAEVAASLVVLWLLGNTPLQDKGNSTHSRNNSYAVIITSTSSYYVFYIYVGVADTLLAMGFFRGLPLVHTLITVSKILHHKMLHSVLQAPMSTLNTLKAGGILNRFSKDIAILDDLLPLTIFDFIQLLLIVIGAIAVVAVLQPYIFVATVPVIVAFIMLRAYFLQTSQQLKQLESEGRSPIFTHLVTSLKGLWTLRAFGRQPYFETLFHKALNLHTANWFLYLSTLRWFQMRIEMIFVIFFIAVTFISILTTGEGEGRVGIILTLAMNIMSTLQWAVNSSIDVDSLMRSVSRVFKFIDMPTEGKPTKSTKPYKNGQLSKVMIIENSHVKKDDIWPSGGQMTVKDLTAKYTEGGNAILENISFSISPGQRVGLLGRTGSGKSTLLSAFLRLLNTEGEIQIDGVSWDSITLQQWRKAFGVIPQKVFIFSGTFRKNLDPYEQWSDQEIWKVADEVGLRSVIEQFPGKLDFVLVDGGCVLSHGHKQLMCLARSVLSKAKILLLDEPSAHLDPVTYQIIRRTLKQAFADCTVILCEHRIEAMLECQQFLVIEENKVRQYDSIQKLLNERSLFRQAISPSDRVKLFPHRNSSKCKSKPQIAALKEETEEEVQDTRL", "experiment": "Whole-cell patch-clamp in FRT cells", "type": "cell-based"}, "C3H/HeJ mice": {"system": "C3H/HeJ mice", "experiment": "Genetic mouse model of chronic constipation", "type": "in vivo"}, "[3]": {"system": "loperamide-induced constipation", "details": "cited from earlier work"}, "human wild-type CFTR [4]": {"target": "T1, human wild-type CFTR", "experiment": "Inside-out patch-clamp", "type": "biochemical", "details": "1 μM, after submaximal ATP and catalytic subunit of protein kinase A", "how_it_was_run": "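Inside-out macro-patches were taken from FRT cells stably expressing human wild-type CFTR using large pipette tips (3–5 MΩ). Pipette: 150 mM NMDG-Cl, 3 CaCl2, 2 MgCl2, 10 Na-HEPES, pH 7.3. Test compound (1 μM) followed. Steps of 600 ms ran −100 to +100 mV in 20 mV increments from −60 mV holding, 4 s apart; filtered 1 kHz, sampled 5 kHz. Three experiment sets.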"}, "[5]": {"details": "mice, rapid hepatic metabolism; cited from earlier work"}, "cellular cAMP [6]": {"system": "cellular cAMP", "experiment": "cAMP immunoassay in FRT cells", "type": "cell-based, rat", "details": "10 μM, 10 min, alone or with 90 nM forskolin", "how_it_was_run": "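FRT cells in 12-well plates received vehicle, 10 μM test compound with or without 90 nM forskolin, or 20 μM forskolin alone, for 10 min at 37°C. Cells were lysed by freeze-thaw and centrifuged (600g, 10 min, 4°C). cAMP was measured by immunoassay.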"}, "[7]": {"details": "cited from earlier work"}, "cytoplasmic Ca^2+": {"system": "cytoplasmic Ca^2+", "experiment": "Cytoplasmic calcium measurement", "type": "cell-based, rat", "details": "10 μM, 2 min, added alone", "how_it_was_run": "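FRT cells were loaded with Fluo-4 NW 48 h after plating. They were pretreated 2 min with 10 μM test compound or vehicle, then given 100 μM ATP as calcium agonist. Cytoplasmic Ca2+ was read as Fluo-4 fluorescence (ex/em 494/516 nm) in a plate reader with syringe pumps.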"}, "C3H/HeOuJ mice": {"system": "C3H/HeOuJ mice", "experiment": "Wild-type control mice", "type": "in vivo", "details": "10 mg/kg", "how_it_was_run": "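Female C3H/HeJ (Tlr4 mutant, chronically constipated) and background C3H/HeOuJ mice, 8–11 weeks, were studied as paired animals. They received test compound 10 mg/kg orally in saline with 5% DMSO and 10% Kolliphor HS 15, or vehicle, at zero time, then went into metabolic cages. Stool was collected 4 h for weight, pellet count and water content ([wet − dry]/wet after drying 80°C, 24 h). n=10 mice/group.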"}, "[8]": {"experiment": "Stability in simulated gastric fluid", "type": "physicochemical", "details": "10 μM, pH 2, 37°C, 3 hour", "how_it_was_run": "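Test compound (10 μM) was incubated 0 or 3 h at 37°C in simulated gastric fluid (NaCl, 0.7% HCl, pH 2). Remaining compound was measured by LC/MS chromatography. n=3.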"}, "cellular cGMP": {"system": "cellular cGMP", "experiment": "cGMP immunoassay in FRT cells", "type": "cell-based, rat", "details": "10 μM, 10 min", "how_it_was_run": "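FRT cells received 10 μM test compound or vehicle for 10 min at 37°C. They were lysed by freeze-thaw and cleared by centrifugation (600g, 10 min, 4°C). cGMP was measured by immunoassay.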"}, "human wild-type CFTR [9]": {"target": "T1, human wild-type CFTR", "experiment": "Plate reader assay of CFTR activity", "type": "cell-based", "details": "read-out: EC50 CFTR activation; as stated in abstract", "how_it_was_run": "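FRT cells co-expressing human wild-type CFTR and YFP-H148Q were plated at 20,000 cells/well and used 24–48 h later. After 3 PBS washes, cells were incubated 10 min with test compound plus 125 nM forskolin. Fluorescence was recorded 2 s at baseline, then 12 s after adding PBS with 137 mM Cl⁻ replaced by I⁻. Initial iodide influx rate came from exponential regression. EC50 was taken from full concentration-dependence data, n=3.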"}, "CFTR-deficient mice": {"system": "CFTR-deficient mice", "details": "cited from earlier work"}, "[10]": {"system": "scopolamine-induced constipation", "experiment": "Scopolamine-induced mouse model of acute constipation", "type": "in vivo, mice", "how_it_was_run": "(§1)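 Female CD1 mice, 8–10 weeks, were made constipated with loperamide 0.3 mg/kg ip or scopolamine 0.5 mg/kg ip. Test compound 10 mg/kg (saline with 5% DMSO and 10% Kolliphor HS 15) or vehicle was given ip or orally, 1 h before or 1 h after the inducer. Mice sat in metabolic cages with food and water. Stool was collected 3 h for weight, pellet number and water content (dried 80°C, 24 h). n=4 mice/group.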"}, "[11]": {"experiment": "In vitro metabolic stability in human liver microsomes", "type": "in vitro ADME", "details": "1 mM NADPH, 37°C", "how_it_was_run": "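Test compound was incubated at 37°C for specified times with human liver microsomes (1 mg protein/mL) in 100 mM potassium phosphate with 1 mM NADPH. Samples were chilled on ice and extracted with ice-cold ethyl acetate. Supernatant was dried, redissolved in acetonitrile:water 3:1 and quantified by LC/MS: 5–95% acetonitrile gradient over 16 min, 0.2 mL/min, ESI(+), m/z 100–1500.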"}, "cellular cAMP [12]": {"system": "cellular cAMP", "details": "cited from earlier work"}, "[13]": {"system": "loperamide-induced constipation", "experiment": "Loperamide-induced mouse model of constipation", "type": "in vivo, mice", "how_it_was_run": "as §1"}}, "note": "Where “and” joins values, the source holds several entries; their conditions need not be identical. Equal entries are not always repeated."}
{"compound": "C=C[C@@]1(C)CC(=O)[C@]2(O)[C@@]3(C)[C@@H](O)CCC(C)(C)[C@@H]3[C@H](O)[C@H](OC(C)=O)[C@@]2(C)O1", "note": "[forskolin, reference compound]", "values": [{"measurement": "Enteroid area, forskolin alone", "setting": "[1]; 0.3 μM forskolin, 40 minutes, human jejunal enteroids", "value": "small increase in area"}]}
{"compound": "CFTRinh-172 [reference compound]", "values": [{"measurement": "Block of currents activated by forskolin and CFTRact-J027", "setting": "human wild-type CFTR [2]; 10 μM", "value": "blocked"}]}
{"compound": "Nc1ccc([N+](=O)[O-])cc1-c1nc2ccccc2n(Cc2ccccc2)c1=O", "note": "[CFTRact-J027]", "values": [{"measurement": "Whole-gut transit time", "setting": "C3H/HeJ mice; 10 mg/kg ip", "value": "normalized"}, {"measurement": "4-hour stool weight, pellet number, and water content", "setting": "C3H/HeJ mice; 10 mg/kg oral", "value": "to the level of wild-type controls"}, {"measurement": "Stool output, stool water content, and intestinal transit", "setting": "[3]; acute constipation produced by loperamide", "value": "normalized"}, {"measurement": "ED50 orally administered, loperamide model", "setting": "[3]; oral, mice", "value": 0.5, "unit": "mg/kg"}, {"measurement": "CFTR activity in inside-out patch", "setting": "human wild-type CFTR [4]", "value": "strongly increased CFTR activity"}, {"measurement": "Systemic exposure following oral administration", "setting": "[5]", "value": "minimal systemic exposure"}, {"measurement": "Cellular cAMP", "setting": "cellular cAMP [6]", "value": "did not elevate cellular cAMP"}, {"measurement": "Increase of CFTR activity (whole-cell current)", "setting": "human wild-type CFTR [2]; 1 μM extracellular, after 150 nM forskolin (~25% maximal stimulation)", "value": "more than 4 fold"}, {"measurement": "Blood counts, serum chemistries, and lung water content", "setting": "[7]; chronic oral high-dose, mice", "value": "no effect"}, {"measurement": "Toxicity", "setting": "[7]", "value": "showed no toxicity"}, {"measurement": "Cytoplasmic Ca^2+", "setting": "cytoplasmic Ca^2+", "value": "nor did it elevate cytoplasmic Ca^2+"}, {"measurement": "Stool parameters or whole-gut transit time in wild-type control mice", "setting": "C3H/HeOuJ mice", "value": "did not affect"}, {"measurement": "Stability in simulated gastric fluid", "setting": "[8]", "value": "no compound degradation"}, {"measurement": "Cellular cGMP", "setting": "cellular cGMP", "value": "did not elevate cellular cGMP"}, {"measurement": "EC50", "setting": "human wild-type CFTR [9]", "value": "~200", "unit": "nM"}, {"measurement": "Effect in CFTR-deficient mice", "setting": "CFTR-deficient mice", "value": "no effect"}, {"measurement": "Enteroid size, compound alone", "setting": "[1]; 5 μM, 40 minutes, human jejunal enteroids, no forskolin", "value": "Little or no change"}, {"measurement": "Enteroid swelling response to low forskolin after pretreatment", "setting": "[1]; 0.1 or 0.2 μM forskolin, pretreatment 10 minutes with CFTRact-J027, duodenum and jejunum", "value": "increased"}, {"measurement": "Swelling response relative to maximal (5 μM) forskolin", "setting": "[1]; human enteroids", "value": "approximately 50%"}, {"measurement": "Efficacy on stool parameters, given after development of constipation", "setting": "[10]; 10 mg/kg ip, 1 hour after scopolamine", "value": "effective"}, {"measurement": "Efficacy on stool parameters, given orally after development of constipation", "setting": "[10]; 10 mg/kg po, 1 hour after scopolamine", "value": "not effective"}, {"measurement": "Stool parameters (3-hour stool weight, pellet number, water content)", "setting": "[10]; 10 mg/kg po, 1 hour before scopolamine 0.5 mg/kg ip", "value": "normalization of stool parameters"}, {"measurement": "Duration of effect", "setting": "[10]; in mice", "value": "3 to 4", "unit": "h"}, {"measurement": "Elimination half-life in human hepatic microsomes", "setting": "[11]; 1 mg protein/mL, CFTRact-J027 as printed", "value": "~ 35 min and 35 min"}, {"measurement": "Compound remaining at 60 minutes", "setting": "[11]; human hepatic microsomes", "value": 34, "unit": "%"}, {"measurement": "Cellular cAMP concentration (prior data)", "setting": "cellular cAMP [12]", "value": "does not elevate cellular cAMP concentration"}, {"measurement": "Efficacy on stool parameters, given after development of constipation", "setting": "[13]; 10 mg/kg ip, 1 hour after loperamide 0.3 mg/kg ip", "value": "effective"}, {"measurement": "Efficacy on stool parameters, given orally after development of constipation", "setting": "[13]; 10 mg/kg po, 1 hour after loperamide", "value": "not effective"}]}
